Measurements: ChEMBL document CHEMBL1250427, “Synthesis and biodistribution of [11C]A-836339, a new potential radioligand for PET imaging of cannabinoid type 2 receptors (CB2)” (Bioorg Med Chem, 2010)

Experiments:
[1] = system: Cerebellum; test: Drug uptake in CD1 mouse cerebellum at 5 to 7 mBq, iv after 60 mins; format: ADME, organism-based; settings: in vivo, 1 h
Outline: (§1)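 Male CD-1 mice (23-28 g). [11C]radioligand given into a lateral tail vein at […], specific radioactivity ~150 GBq/μmol, in 0.2 mL saline. Mice killed by cervical dislocation at several times after injection. Organs and brain regions dissected on ice, weighed and γ-counted against injectate standards. Uptake given as %ID/g tissue, mean ± SD, n=3.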

[2] = system: Cerebellum; test: Drug uptake in APPswe/PS1dE9 mouse cerebellum at 5 to 7 mBq, iv; format: ADME, organism-based; settings: in vivo
Outline: (§2)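 Female APPswe/PS1dE9 bigenic mice (line 85, C57Bl/6J background), 18 months old. [11C]radioligand given into a lateral tail vein at […], specific radioactivity ~150 GBq/μmol, in 0.2 mL saline. Mice killed by cervical dislocation at 60 min. Brain regions dissected on ice, weighed and γ-counted against injectate standards. Uptake expressed as blood-normalized %ID/g tissue × body weight (kg).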

[3] = system: Cortex; test: Drug uptake in LPS-stimulated CD1 mouse cortex at 5 to 7 mBq, iv administered 5 days post LPS challenge; format: ADME, organism-based; settings: in vivo, 120 h
Outline: (§3)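 Male CD1 mice given LPS (strain O111:B4, 5 mg/kg in saline, i.p.) 5 days before study. [11C]radioligand ([…], ~150 GBq/μmol, 0.2 mL saline) injected into the tail vein. Mice killed at 60 min and brain regions dissected and γ-counted. Uptake given as %ID/g tissue and as blood-normalized %ID/g tissue × body weight (kg). Mean ± SD, n=3.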

[4] = Drug uptake in LPS-stimulated CD1 mouse brainstem at 5 to 7 mBq, iv in presence of AM630; format: ADME, organism-based; settings: in vivo
Outline: (§4)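 Blocking study in male CD1 mice, either controls or LPS-treated (5 mg/kg LPS O111:B4 i.p., 5 days earlier). AM630 (3 mg/kg) or GW405833 (2 mg/kg) was given s.c. in 0.1 mL DMSO; vehicle controls received DMSO alone. [11C]radioligand ([…], ~150 GBq/μmol) was injected i.v. 30 min later. Tissues harvested at 60 min and γ-counted. Mean ± SD, n=3.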

[5] = system: Cerebellum; test: Drug uptake in LPS-stimulated CD1 mouse cerebellum at 5 to 7 mBq, iv in presence of AM630; format: ADME, organism-based; settings: in vivo; outline: as §4
[6] = target: Cannabinoid receptor 2 (Homo sapiens, UniProt P34972); test: Agonist activity at CB2 receptor; format: functional
[7] = system: Liver; test: Drug uptake in CD1 mouse liver at 5 to 7 mBq, iv; format: ADME, organism-based; settings: in vivo; outline: as §1
[8] = system: Spleen; test: Drug uptake in CD1 mouse spleen at 5 to 7 mBq, iv; format: ADME, organism-based; settings: in vivo; outline: as §1
[9] = system: Hippocampus; test: Drug uptake in CD1 mouse hippocampus at 5 to 7 mBq, iv after 60 mins; format: ADME, organism-based; settings: in vivo, 1 h; outline: as §1
[10] = system: Brain; test: Drug uptake in CD1 mouse brain at 5 to 7 mBq, iv in presence of AM630; format: ADME, organism-based; settings: in vivo; outline: as §4
[11] = system: Brain; test: Drug uptake in LPS-stimulated CD1 mouse brain at 5 to 7 mBq, iv administered 5 days post LPS challenge; format: ADME, organism-based; settings: in vivo, 120 h; outline: as §3
[12] = Ratio of drug uptake in brain to blood in LPS-stimulated CD1 mouse at 5 to 7 mBq, iv; format: ADME, tissue-based; outline: as §3
[13] = system: Brain; test: Drug uptake in CD1 mouse brain at 5 to 7 mBq, iv in presence of GW-405833; format: ADME, organism-based; settings: in vivo; outline: as §4
[14] = system: Cortex; test: Drug uptake in LPS-stimulated CD1 mouse cortex at 5 to 7 mBq, iv in presence of AM630; format: ADME, organism-based; settings: in vivo; outline: as §4
[15] = system: Kidney; test: Drug uptake in CD1 mouse kidney at 5 to 7 mBq, iv; format: ADME, organism-based; settings: in vivo; outline: as §1
[16] = system: Hippocampus; test: Drug uptake in LPS-stimulated CD1 mouse hippocampus at 5 to 7 mBq, iv in presence of AM630; format: ADME, organism-based; settings: in vivo; outline: as §4
[17] = system: Brain; test: Drug uptake in APPswe/PS1dE9 mouse brain at 5 to 7 mBq, iv; format: ADME, organism-based; settings: in vivo; outline: as §2
[18] = system: Cortex; test: Drug uptake in APPswe/PS1dE9 mouse cortex at 5 to 7 mBq, iv; format: ADME, organism-based; settings: in vivo; outline: as §2
[19] = system: Hippocampus; test: Drug uptake in LPS-stimulated CD1 mouse hippocampus at 5 to 7 mBq, iv administered 5 days post LPS challenge; format: ADME, organism-based; settings: in vivo, 120 h; outline: as §3
[20] = system: Brain; test: Drug uptake in LPS-stimulated CD1 mouse brain at 5 to 7 mBq, iv administered 5 days post LPS challenge measured after 3 mins; format: ADME, organism-based; settings: in vivo, 0.05 h
Outline: (§5)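 Dynamic small-animal PET of an LPS-5-day-treated and a control CD1 mouse. Both were injected simultaneously via the tail vein with [11C]radioligand (~3000 mCi/μmol) and imaged for 90 min in 28 frames. Images reconstructed by 2D OSEM after scatter subtraction. Whole-brain ROIs drawn on mean images gave time-SUV curves.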

[21] = system: Brain; test: Drug uptake in LPS-stimulated CD1 mouse brain at 5 to 7 mBq, iv in presence of AM630; format: ADME, organism-based; settings: in vivo; outline: as §4
[22] = system: Brain; test: Drug uptake in CD1 mouse brain at 5 to 7 mBq, iv; format: ADME, organism-based; settings: in vivo; outline: as §1
[23] = Drug uptake in LPS-stimulated CD1 mouse brainstem at 5 to 7 mBq, iv administered 5 days post LPS challenge; format: ADME, organism-based; settings: read-out: Drug uptake; outline: as §3
[24] = system: Spleen; test: Drug uptake in CD1 mouse spleen at 5 to 7 mBq, iv after 60 mins in presence of AM630; format: ADME, organism-based; settings: in vivo, 1 h; outline: as §4
[25] = system: Cerebellum; test: Drug uptake in LPS-stimulated CD1 mouse cerebellum at 5 to 7 mBq, iv administered 5 days post LPS challenge; format: ADME, organism-based; settings: in vivo, 120 h; outline: as §3
[26] = Drug uptake in APPswe/PS1dE9 mouse brainstem at 5 to 7 mBq, iv; format: ADME, tissue-based; settings: in vivo; outline: as §2
[27] = system: Intestine; test: Drug uptake in CD1 mouse intestine at 5 to 7 mBq, iv; format: ADME, organism-based; settings: in vivo; outline: as §1
[28] = system: Cortex; test: Drug uptake in CD1 mouse cortex at 5 to 7 mBq, iv after 60 mins; format: ADME, organism-based; settings: in vivo, 1 h; outline: as §1
[29] = system: Brain; test: Drug uptake in CD1 mouse brain at 5 to 7 mBq, iv after 3 mins; format: ADME, organism-based; settings: in vivo, 0.05 h; outline: as §5
[30] = Drug uptake in CD1 mouse brainstem at 5 to 7 mBq, iv after 60 mins; format: ADME, organism-based; settings: in vivo, 1 h; outline: as §1
[31] = system: Heart; test: Drug uptake in CD1 mouse heart at 5 to 7 mBq, iv; format: ADME, organism-based; settings: in vivo; outline: as §1

Cannabinoid receptor 2, sequence (P34972 whole entry): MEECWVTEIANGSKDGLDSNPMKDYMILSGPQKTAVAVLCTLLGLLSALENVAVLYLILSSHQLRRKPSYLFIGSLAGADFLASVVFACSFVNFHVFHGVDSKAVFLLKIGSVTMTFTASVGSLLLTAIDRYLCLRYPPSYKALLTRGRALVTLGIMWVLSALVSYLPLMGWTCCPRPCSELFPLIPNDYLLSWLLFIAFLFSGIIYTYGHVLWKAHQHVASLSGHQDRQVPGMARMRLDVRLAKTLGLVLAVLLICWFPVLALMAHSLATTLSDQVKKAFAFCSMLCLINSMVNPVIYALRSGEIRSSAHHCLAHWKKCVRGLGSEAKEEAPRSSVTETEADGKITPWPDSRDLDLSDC

Cc1s/c(=N\C(=O)C2C(C)(C)C2(C)C)n(CCO[11CH3])c1C
Drug uptake [1]: 0.3 % ID/g | Drug uptake [2]: Not Active | Drug uptake [3]: 1.7 % ID/g | Drug uptake [4]: Not Active | Drug uptake [5]: Not Active | Ki [6]: 0.7 nM | Drug uptake [7]: 4.9 % ID/g | Drug uptake [8]: 1.3 % ID/g | Drug uptake [9]: 0.3 % ID/g | Drug uptake [10]: Not Active | Drug uptake [11]: 1.5 % ID/g | Kp [12]: 3.3 | Drug uptake [13]: Not Active | Drug uptake [14]: Not Active | Drug uptake [15]: 2.2 % ID/g | Drug uptake [16]: Not Active | Drug uptake [17]: Not Active | Drug uptake [18]: Not Active | Drug uptake [19]: 1.9 % ID/g | SUV [20]: 2.3 | Drug uptake [21]: Not Active | Drug uptake [22]: 0.3 % ID/g | tissue uptake at 120 h [23]: 2.1 %ID/g | Drug uptake [24]: Not Active | Drug uptake [25]: 1.8 % ID/g | Drug uptake [26]: Not Active | Drug uptake [27]: 1.5 % ID/g | Drug uptake [28]: 0.3 % ID/g | SUV [29]: 0.5 | Drug uptake [30]: 0.3 % ID/g | Drug uptake [31]: 0.7 % ID/g
